Measured values from ChEMBL document CHEMBL1125114, “Cardiotonic agents. 6. Histamine analogues as potential cardiovascular selective H2 agonists” (J Med Chem, 1990).
Several values for one entry are separate records, joined by “and”; a condition that tells them apart may be missing. Equal values may be shown once. Blank lines part the entries; values can stand above or below the molecule they belong to. Activity calls are given as the source filed them. The calls are words filed in the database; no cut-off is given here.

Legend:
Rattus norvegicus [1] = experiment: In vivo effect on gastric acid secretion in rat was determined after subcutaneous administration; type: functional; details: Stomach, sc
Procedure, shortened: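 Rats, subcutaneous dosing, gastric acid secretion measured by the method of Hagiwara and co-workers. ED50 = dose giving a 50% increase in acid secretion over control. Mean ± SEM of three separate dose-response determinations.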

Mustela putorius furo [2] = organism: Mustela putorius furo; experiment: (§1) In vitro inotropy blocking studies in ferret papillary muscle in the presence of 10 uM cimetidine; B-Blocked; type: functional, tissue-based; details: Muscle tissue
Procedure, shortened: (§2)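 Ferret papillary muscle dose-response repeated in the presence of antagonist (cimetidine). A rise of at least 1 order of magnitude in the measured C20 was scored as a blocked inotropic response.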

Cavia porcellus [3] = organism: Cavia porcellus; experiment: In vitro chronotropic effect of histamine at 5 ug/mL in guinea pig atrium; type: functional; details: Cardiac atrium
Procedure, shortened: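 Spontaneously beating guinea pig right atria. Value is the concentration giving 50% of the chronotropic effect of histamine at 5 μg/mL, taken from dose-response curves. Reported as mean ± SEM of three separate dose-response determinations. Response sensitivity checked with cimetidine.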

[4] = dp/dt value of the compound; type: functional
Procedure, shortened: (§3)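 Pentobarbital-anesthetized guinea pigs with stomach ligated to contain gastric fluid. After 30 min stabilization, blood pressure, heart rate, LVEDP and LV dP/dtmax were recorded at 1-min intervals. Compound given by iv infusion for 60 min, then monitored 10 min more. Gastric contents were titrated against 0.1 N NaOH. Value is the average maximum % change from control in the 10 min after infusion, mean ± SEM.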

Cavia porcellus [5] = organism: Cavia porcellus; experiment: In vitro contractile response of histamine at 0.5 ug/mL in guinea pig ileum; type: functional
Procedure, shortened: (§4)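 Isolated guinea pig ileum, H1 activity. Value is the concentration giving 50% of the contractile response of histamine at 0.5 μg/mL, taken from dose-response curves. Reported as mean ± SEM of three separate dose-response determinations. Response sensitivity checked with mepyramine.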

Mustela putorius furo [6] = organism: Mustela putorius furo; experiment: (§5) In vitro inotropy blocking studies in ferret papillary muscle in the presence of 100 uM nadolol; NB-Not Blocked; type: functional, tissue-based; details: Muscle tissue
Procedure, shortened: (§6)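 Ferret papillary muscle dose-response repeated in the presence of 100 μM nadolol. A rise of at least 1 order of magnitude in the measured C20 was scored as a blocked inotropic response.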

[7] = Concentration of compound which gives 20% increase in the force contraction in ferret papillary muscle.; type: functional, Mustela putorius furo, Muscle tissue
Procedure, shortened: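 Ferret papillary muscle force of contraction. C20 is the concentration giving a 20% increase in force. Values come from individual experiments; where three or more runs were done, the mean and range are given. NR means not reached.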

Cavia porcellus [8] = organism: Cavia porcellus; experiment: Contractile response of histamine at 0.5 ug/mL in guinea pig ileum; type: functional; procedure, shortened: as §4
Cavia porcellus [9] = experiment: In vivo percent change in mean arterial pressure in guinea pig was determined at a dose of 10 mg/kg/hr; type: functional, Artery; procedure, shortened: as §3
Mustela putorius furo [10] = organism: Mustela putorius furo; experiment: In vitro inotropy blocking studies in ferret papillary muscle in the presence of 100 uM nadolol; B-Blocked; type: functional, tissue-based; details: Muscle tissue; procedure, shortened: as §6
[11] = dP/dt value of the compound; type: functional; design: unit not given here
Cavia porcellus [12] = experiment: In vivo percent change in total acid secretion in guinea pig was determined at a dose of 10 mg/kg/hr; type: functional; procedure, shortened: as §3
Mustela putorius furo [13] = organism: Mustela putorius furo; experiment: In vitro inotropy blocking studies in ferret papillary muscle in the presence of 10 uM cimetidine; NB-Not Blocked; type: functional, tissue-based; details: Muscle tissue; procedure, shortened: as §2
Cavia porcellus [14] = organism: Cavia porcellus; experiment: Chronotropic effect of histamine at 5 ug/mL in guinea pig atrium; NR-Not reached; type: functional, Cardiac atrium
Rattus norvegicus [15] = experiment: In vivo effect on gastric acid secretion in rat was determined after subcutaneous administration; NC-No change; type: functional, organism-based; details: Stomach
Procedure, shortened: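 Rats, subcutaneous dosing, gastric acid secretion stimulation. ED50 is the dose giving a 50% increase in acid secretion over control. Reported as mean ± SEM of three separate dose-response determinations.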

Cavia porcellus [16] = experiment: In vivo percent change in air way overflow in guinea pig was determined at a dose of 10 mg/kg/hr; type: functional
[17] = Concentration which gives 20% increase in the force contraction in ferret papillary muscle; type: functional, Mustela putorius furo, Muscle tissue
Procedure, shortened: (§7)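 Isolated ferret papillary muscle, force of contraction recorded over a dose-response range. C20 = concentration giving a 20% increase in contractile force. Single experiments reported individually; with three or more runs, mean and range given.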

Cavia porcellus [18] = experiment: In vivo percent change in total acid secretion in guinea pig was determined at a dose of 7.5 mg/kg/h; type: functional
Mustela putorius furo [19] = organism: Mustela putorius furo; experiment: as §1; type: functional, tissue-based; details: Muscle tissue; remark: listed apart in the source
Mustela putorius furo [20] = organism: Mustela putorius furo; experiment: as §5; type: functional, tissue-based; details: Muscle tissue; remark: listed apart in the source
Procedure, shortened: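 Ferret papillary muscle inotropic dose-response curves repeated in the presence of each antagonist (nadolol at 100 μM). A rise in C20 of at least one order of magnitude was scored as a blocked response.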

Cavia porcellus [21] = experiment: In vivo percent change in airway overflow in guinea pig was determined at a dose of 7.5 mg/kg/h; type: functional
Cavia porcellus [22] = experiment: In vivo percent change in heart rate in guinea pig was determined at a dose of 7.5 mg/kg/h; type: functional
Cavia porcellus [23] = experiment: In vivo percent change in mean arterial pressure in guinea pig was determined at a dose of 7.5 mg/kg/h; type: functional, Artery
Mustela putorius furo [24] = organism: Mustela putorius furo; experiment: Concentration of compound which gives 20% increase in the force contraction in ferret papillary muscle; NR-Not reached; type: functional, tissue-based; details: Muscle tissue; procedure, shortened: as §7
Cavia porcellus [25] = experiment: In vivo percent change in mean arterial pressure in guinea pig was determined at a dose of 1 mg/kg/h; type: functional, Artery
Cavia porcellus [26] = experiment: In vivo percent change in total acid secretion in guinea pig was determined at a dose of 1 mg/kg/h; type: functional
Cavia porcellus [27] = experiment: In vivo percent change in heart rate in guinea pig was determined at a dose of 1 mg/kg/h; type: functional
Cavia porcellus [28] = experiment: In vivo percent change in airway overflow in guinea pig was determined at a dose of 1 mg/kg/h; type: functional
Cavia porcellus [29] = experiment: In vivo percent change in heart rate in guinea pig was determined at a dose of 10 mg/kg/hr; type: functional; procedure, shortened: as §3

SMILES: NCCc1c[nH]cn1 [HISTAMINE]
- ED50 (Rattus norvegicus [1]): 2.7 mg/kg
- Activity (Mustela putorius furo [2]): Active
- EC50 (Cavia porcellus [3]): 0.98 µM
- dP/dt [4]: 132
- EC50 (Cavia porcellus [5]): 0.24 µM
- Activity (Mustela putorius furo [6]): inactive
- C20 [7]: 0.42 uM l-1

SMILES: CC(CCc1ccc(O)cc1)N(C)CCc1c[nH]cn1 (stereo not given)
- EC50 (Cavia porcellus [8]): 128 uM l-1
- Change (Cavia porcellus [9]): 5%
- Activity (Mustela putorius furo [10]): Blocked
- dP/dt [11]: 29
- Change (Cavia porcellus [12]): 22%
- Activity (Mustela putorius furo [13]): Not blocked
- EC50 (Cavia porcellus [14]): Not reached
- ED50 (Rattus norvegicus [15]): inactive
- Change (Cavia porcellus [16]): 39%
- C20 [17]: 0.13 uM l-1 and 0.16 uM l-1

- EC50 (Cavia porcellus [8]; Cavia porcellus, Ileum, read-out: EC50): 50.6 µM
- EC50 (Cavia porcellus [14]): Not reached
SMILES: CCCCCCC(=O)NCCc1c[nH]cn1
- Change (Cavia porcellus [18]): 160%
- Activity (Mustela putorius furo [19]): Blocked
- Activity (Mustela putorius furo [20]): Not blocked
- dP/dt [11]: 146
- Change (Cavia porcellus [21]): 197%
- ED50 (Rattus norvegicus [1]): 5.9 mg/kg
- Change (Cavia porcellus [22]): 41%
- Change (Cavia porcellus [23]): 33%
- C20 [17]: 7.3 uM l-1

SMILES: c1coc(CNCCc2c[nH]cn2)c1
- Activity (Mustela putorius furo [10]): Blocked
- C20 [17]: 27 uM l-1

SMILES: O=C(c1ccccc1)N1CCC(NCCc2c[nH]cn2)CC1
- C20 [17]: >27 uM l-1

SMILES: Cc1[nH]cnc1CCNCCNC(=O)N1CCOCC1
- C20 [17]: >90 uM l-1

SMILES: CC(=O)NCCNCCc1c[nH]cn1
- C20 [17]: 46 uM l-1 and 85 uM l-1

SMILES: Cc1[nH]cnc1CCNCCNC(=O)c1ccncc1
- C20 (Mustela putorius furo [24]): Not reached

- EC50 (Cavia porcellus [3]): 4.6 µM
- EC50 (Cavia porcellus [5]): 10.4 µM
SMILES: CN(C)CCCSC(=N)N [DIMAPRIT]
- Change (Cavia porcellus [25]): -25%
- Activity (Mustela putorius furo [19]): Blocked
- Change (Cavia porcellus [26]): 91%
- Activity (Mustela putorius furo [20]): Not blocked
- Change (Cavia porcellus [27]): 19%
- dP/dt [11]: 93
- ED50 (Rattus norvegicus [1]): 3.1 mg/kg
- Change (Cavia porcellus [28]): 11%

SMILES: Cc1[nH]cnc1CCNCCNC(=O)c1ccccc1
- C20 [17]: 27 uM l-1

SMILES: c1coc(CNCCCc2c[nH]cn2)c1
- C20 [17]: 33 uM l-1

SMILES: CC(CCc1ccc(O)cc1)NCCc1c[nH]cn1 (stereo not given)
- Activity (Mustela putorius furo [10]): Blocked
- Activity (Mustela putorius furo [13]): Not blocked
- C20 [17]: 2 uM l-1 and 5 uM l-1

- EC50 (Cavia porcellus [8]): 165 uM l-1
- EC50 (Cavia porcellus [14]): Not reached
SMILES: CN(CCc1c[nH]cn1)Cc1ccco1
- Activity (Mustela putorius furo [19]): Blocked
- Activity (Mustela putorius furo [20]): Not blocked
- Change (Cavia porcellus [9]): -22%
- dP/dt [11]: -6
- Change (Cavia porcellus [12]): 221%
- ED50 (Rattus norvegicus [1]): 15.3 mg/kg
- Change (Cavia porcellus [29]): -8%
- Change (Cavia porcellus [16]): 51%
- C20 [17]: 6.7 uM l-1
